# In ChEMBL document CHEMBL1148894, “Triterpene saponins from the roots of Clematis chinensis” (J Nat Prod, 2004):
# Active and inactive are the calls of the source. The rule behind the calls is not given here.
# Assays:
# HL-60 [1] = test: Cytotoxicity against human HL60 cells at 20 uM after 72 hrs by MTT assay; format: functional, cell-based
# U-251 = test: Cytotoxicity against human U251 cells; format: functional; conditions: read-out: LC50 (the source's name)
# SF-295 = test: Cytotoxicity against human SF295 cells; format: functional; conditions: read-out: LC50 (the source's name)
# HL-60 [2] = test: Cytotoxicity against human HL60 cells after 72 hrs by MTT assay; format: functional, cell-based; conditions: HL-60, 72 h
# Outline: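 HL-60 cells (JCRB 0085) grown in RPMI 1640 with heat-inactivated 10% FBS, L-glutamine, penicillin and streptomycin. Seeded at 4 × 10^4 cells/mL, preincubated 24 h at 37 °C in 5% CO2. Samples added in EtOH-H2O (1:1) to final 0.1-50 µg/mL, with vehicle controls, then incubated 72 h. MTT added for 4 h, formazan dissolved in DMSO, A550 read. Done in triplicate; IC50 is the 50% drop in viable cells.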
# [3] = Cytotoxicity against human BSY1 cells; format: functional; conditions: BSY-1, read-out: LC50 (the source's name)
# MKN-28 = test: Cytotoxicity against human MKN28 cells; format: functional; conditions: read-out: LC50 (the source's name)
# NCI-H460 = test: Cytotoxicity against human NCI-H460 cells; format: functional; conditions: read-out: LC50 (the source's name)
# PC-3 = test: Cytotoxicity against human PC3 cells; format: functional; conditions: read-out: LC50 (the source's name)
# OVCAR-8 = test: Cytotoxicity against human OVCAR8 cells; format: functional; conditions: read-out: LC50 (the source's name)
# OVCAR-3 = test: Cytotoxicity against human OVCAR-3 cells; format: functional; conditions: read-out: LC50 (the source's name)
Structure (SMILES),Activity (HL-60 [1]),CC50 (U-251) [µM],CC50 (SF-295) [µM],IC50 (HL-60 [2]) [µM],CC50 [3] [µM],CC50 (MKN-28) [µM],CC50 (NCI-H460) [µM],CC50 (PC-3) [µM],CC50 (OVCAR-8) [µM],CC50 (OVCAR-3) [µM]
C[C@@H]1O[C@@H](OC[C@H]2O[C@@H](O[C@H]3[C@H](O)[C@@H](O)[C@H](O[C@@H]4CO[C@@H](O[C@@H]5[C@@H](O)[C@H](C)O[C@@H](O[C@H]6[C@H](O[C@H]7CC[C@]8(C)[C@H]9CC=C%10[C@@H]%11CC(C)(C)CC[C@]%11(C(=O)O[C@@H]%11O[C@H](CO[C@@H]%12O[C@H](CO)[C@@H](O[C@@H]%13O[C@@H](C)[C@H](O)[C@@H](O)[C@H]%13O)[C@H](O)[C@H]%12O)[C@@H](O)[C@H](O)[C@H]%11O)CC[C@@]%10(C)[C@]9(C)CC[C@H]8C7(C)C)OC[C@H](O)[C@@H]6O)[C@@H]5O)[C@H](O)[C@@H]4O)O[C@@H]3CO)[C@H](O)[C@@H](O)[C@@H]2O)[C@H](O)[C@H](O)[C@H]1O,inactive,,,,,,,,,
C[C@@H]1O[C@@H](OC[C@H]2O[C@@H](O[C@H]3[C@H](O)[C@@H](O)[C@H](O[C@@H]4CO[C@@H](O[C@@H]5[C@@H](O)[C@H](C)O[C@@H](O[C@H]6[C@H](O[C@H]7CC[C@]8(C)[C@H]9CC=C%10[C@@H]%11CC(C)(C)CC[C@]%11(C(=O)O)CC[C@@]%10(C)[C@]9(C)CC[C@H]8C7(C)C)OC[C@H](O)[C@@H]6O)[C@@H]5O)[C@H](O)[C@@H]4O)O[C@@H]3CO)[C@H](O)[C@@H](O)[C@@H]2O)[C@H](O)[C@H](O)[C@H]1O,,6.3,6,2.8,5.9,30,40,6,71,47
C[C@@H]1O[C@@H](O[C@H]2[C@H](O[C@H]3CC[C@]4(C)[C@H]5CC=C6[C@@H]7CC(C)(C)CC[C@]7(C(=O)O)CC[C@@]6(C)[C@]5(C)CC[C@H]4C3(C)C)OC[C@H](O)[C@@H]2O)[C@H](O)[C@H](O[C@@H]2OC[C@@H](O)[C@@H](O)[C@H]2O)[C@H]1O,,,,2.3,,,,,,
